We go through two compounds from PMC6690926 (International Journal of Nanomedicine, 2019).

A short description of series [1]: In vitro cytotoxicity of Act D. The series is classed as cell-based. Conditions: human, Caco-2 cells. In outline: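 Caco-2 cells were seeded at 1×10^4 cells/well in DMEM with 10% FBS and cultured for 24 h. They were then exposed for 5 h to the test compound at 1, 2, 3.2 and 6 µM in HBSS. WST-8 was added for 1 h and absorbance read at 450 nm. Viability is expressed as a percentage of untreated cells; mean ± SD, n=6.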

Series [2] can be described thus: Parallel artificial membrane permeability assay. The series is classed as in vitro ADME. Conditions: PAMPA, pH 6.8. In outline: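 PAMPA: donor wells held test formulation diluted in PBS pH 6.8 to 200 µg/mL drug equivalent; receiver wells held PBS pH 6.8. Plates were incubated 5 h at room temperature. Donor and receiver concentrations were measured by HPLC at 254 nm (C18; water pH 3.5/acetonitrile 80:20, 1 mL/min). Effective permeability was calculated with filter area 0.288 cm2, donor volume 0.2 mL and receiver volume 0.3 mL, using equilibrium concentration.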
(The PAMPA barrier holds no transporters, so it reflects passive diffusion.)

Series [3] is described as follows: In vitro permeability across a Caco-2 cell monolayer. The series is classed as in vitro ADME. Conditions: human. (In general: Passage across Caco-2 layers is used to estimate intestinal permeability.)
Series [4] is described as follows: In vivo pharmacokinetic study in rats. As to conditions: Sprague-Dawley, rat, plasma, 25 mg/kg. An outline of the steps: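 Male Sprague-Dawley rats (6–7 weeks, 200–250 g) received the test formulation orally in water at 25 mg/kg drug equivalent. The IV reference was 5 mg/kg aqueous drug by tail vein. Retro-orbital blood was taken into heparin plus 3.8% sodium citrate, spun at 2,500×g for 15 min at 4 °C, and plasma stored at −70 °C. Plasma was assayed by LC/MS (C18, ESI positive, m/z 428; DAMPA internal standard). Non-compartmental analysis; n=4, mean ± SD.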

*1 amine or outer side, *2 acyl side, *3 side chain or, on linkers, in order; H or OH if unused. Where a SMILES comes first, the peptide text is derived from it. Bridges are numbered along the chain shown (N, C = ends). Roman numbers before positions name the chains, in order. [ ]: non-standard residue; d: D form. Actinocin(9to1) = Cc1c2oc3c(C)ccc(C(=O)[*:1])c3nc-2c(C(=O)[*:2])c(N)c1=O; NMeV = CN[C@H](C(=O)O)C(C)C; Sar = CNCC(=O)O

Consider `Cc1c2oc3c(C)ccc(C(=O)N[C@@H]4C(=O)N[C@H](C(C)C)C(=O)N5CCC[C@H]5C(=O)N(C)CC(=O)N(C)[C@@H](C(C)C)C(=O)O[C@@H]4C)c3nc-2c(C(=O)N[C@@H]2C(=O)N[C@H](C(C)C)C(=O)N3CCC[C@H]3C(=O)N(C)CC(=O)N(C)[C@@H](C(C)C)C(=O)O[C@@H]2C)c(N)c1=O` [Act D, actinomycin D] (I: T[dV]P[Sar][NMeV] / II: T[dV]P[Sar][NMeV]; ester I:1-I:C, II:1-II:C; linker I:N-II:N via Actinocin(9to1)), for which the viability at 5 h, 3.2 µM in series [1] was found to be 105 ± 6.81%.
In series [2], `Nc1nc2[nH]cc(CCc3ccc(C(=O)N[C@@H](CCC(=O)O)C(=O)O)cc3)c2c(=O)[nH]1` [PMX, N-[4-[2-(2-amino-3,4-dihydro-4-oxo-7H-pyrrolo[2,3-d]pyrimidin-5-yl)-ethyl]-benzoyl]-L-glutamic acid] showed a Papp at 5 h, 200 µg/mL of 0.29 ± 0.08 ×10⁻⁶ cm/s. This compound showed a Papp at 5 h, 100 µg/mL in series [3] of 1.78 ± 0.118 ×10⁻⁶ cm/s. In series [4] (oral), this compound showed a bioavailability of 5.02 ± 0.57%. In series [4] (po), the total exposure AUC(0-inf) is 2770 ± 210 ng·h/mL, the AUC(0-t) is 2350 ± 270 ng·h/mL, the Cmax came out at 1280 ± 170 ng/mL and the Tmax was found to be 0.63 ± 0.25 h. Besides, the half-life in series [4] (po) was 2.5 ± 0.45 h.

By viability is commonly meant a read-out of living cells in per cent, often relative to untreated cells. The term Papp denotes a coefficient for how fast a substance crosses the barrier. Low readings indicate slow passage, high ones fast passage. The bioavailability is the share of a dose that reaches the circulation, judged against a reference dose that is usually intravenous. High values mean good availability, low ones poor availability. Usually AUC(0-inf) stands for the area under the concentration-time curve extrapolated to infinity. Read a high AUC(0-inf) as more exposure. The AUC(0-t) is the area under the concentration-time curve up to a stated or last time point. A word on the Cmax: it is the highest concentration seen after dosing. What is called Tmax is the time from dosing to the highest level. What is called half-life is how long it takes for the measured level to halve. A high value points to slow decline.
